Key:
Type in all cases: functional
NCI/ADR-RES [1] = test: Cytotoxicity against human NCI/ADR-RES cells assessed as cellular growth at 10 uM after 48 hrs by SRB assay
Procedure, shortened: (§1)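 NCI-60 panel lines grown in RPMI 1640 with 5% FBS and 2 mM L-glutamine. Plated at 5000–40,000 cells/well and preincubated 24 h at 37 °C, 5% CO₂, with time-zero plates fixed in TCA. Compounds, dissolved in DMSO and diluted in medium, were applied for 48 h. Cells were TCA-fixed (10% final for adherent, 16% for suspension) and stained with 0.4% SRB in 1% acetic acid. Dye was solubilised in 10 mM Tris base and read at 515 nm; growth was expressed as a percentage of untreated control.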

EKVX = test: Antitumor activity against human EKVX cells after 48 hrs by SRB assay
Procedure, shortened: (§2)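 NCI60 panel in RPMI 1640 with 5% FBS and 2 mM L-glutamine. Cells were plated at 5000–40,000/well by doubling time, held 24 h, then time-zero plates were TCA-fixed. Five concentrations (10-fold or half-log dilutions of DMSO stocks) were applied for 48 h at 37 °C, 5% CO2. Cells were fixed with cold TCA (10% final adherent, 16% suspension) and stained with 0.4% SRB. Bound dye was dissolved in 10 mM Tris and read at 515 nm. GI50, TGI and LC50 were calculated per line.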

OVCAR-3 [2] = test: Cytotoxicity against human OVCAR3 cells assessed as cellular growth at 10 uM after 48 hrs by SRB assay; procedure, shortened: as §1
KM12 = test: Antitumor activity against human KM12 cells after 48 hrs by SRB assay; settings: KM12, 48 h; procedure, shortened: as §2
OVCAR-3 [3] = test: Antitumor activity against human OVCAR3 cells after 48 hrs by SRB assay; settings: OVCAR-3, 48 h; procedure, shortened: as §2
SNB-75 [4] = test: Antitumor activity against human SNB75 cells after 48 hrs by SRB assay; settings: SNB-75, 48 h
Procedure, shortened: (§3)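 NCI60 panel cells grown in RPMI 1640 with 5% FBS and 2 mM L-glutamine, plated at 5000–40,000 cells/well and preincubated 24 h at 37 °C, 5% CO₂. Compound was added from DMSO at five concentrations, 10-fold or 1/2 log dilutions, then incubated 48 h.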

HCT-116 = test: Antitumor activity against human HCT116 cells after 48 hrs by SRB assay; settings: HCT-116, 48 h; procedure, shortened: as §2
M14 = test: Cytotoxicity against human M14 cells assessed as cellular growth at 10 uM after 48 hrs by SRB assay
Procedure, shortened: (§4)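 NCI60 single-dose screen of cells in RPMI 1640 with 5% FBS and 2 mM L-glutamine, preincubated 24 h at 37 °C, 5% CO₂. Cells were then exposed 48 h to compound added from DMSO stock. TCA-fixed, stained with 0.4% SRB in 1% acetic acid, dye solubilised in 10 mM Tris base and read at 515 nm. Growth is given as percent of untreated control.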

HL-60(TB) = test: Antitumor activity against human HL-60(TB) cells after 48 hrs by SRB assay; settings: HL-60, 48 h
Procedure, shortened: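 NCI60 screen: cells grown in RPMI 1640 with 5% FBS and 2 mM L-glutamine, plated at 5000–40,000 cells/well by doubling time, preincubated 24 h at 37 °C with 5% CO2. Compounds were diluted from DMSO stocks and given for 48 h, at five concentrations for dose response. A time-zero plate was TCA-fixed. Cells were TCA-fixed, stained with 0.4% SRB and read at 515 nm, with growth expressed relative to untreated controls.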

SF-268 = test: Cytotoxicity against human SF268 cells assessed as cellular growth at 10 uM after 48 hrs by SRB assay; procedure, shortened: as §1
DU-145 = test: Cytotoxicity against human DU145 cells assessed as cellular growth at 10 uM after 48 hrs by SRB assay; procedure, shortened: as §4
SK-MEL-28 = test: Antitumor activity against human SK-MEL-28 cells after 48 hrs by SRB assay; settings: SK-MEL-28, 48 h; procedure, shortened: as §3
NCI/ADR-RES [5] = test: Antitumor activity against human NCI/ADR-RES cells after 48 hrs by SRB assay; procedure, shortened: as §2
MDA-MB-435 [6] = test: Cytotoxicity against human MDA-MB-435 cells assessed as cellular growth at 10 uM after 48 hrs by SRB assay; procedure, shortened: as §1
LOX IMVI = test: Antitumor activity against human LOXIMVI cells after 48 hrs by SRB assay; procedure, shortened: as §2
Malme-3M = test: Antitumor activity against human MALME-3M cells after 48 hrs by SRB assay; procedure, shortened: as §2
U-251 = test: Antitumor activity against human U251 cells after 48 hrs by SRB assay; settings: U-251, 48 h; procedure, shortened: as §3
NCI-H460 = test: Cytotoxicity against human NCI-H460 cells assessed as cellular growth at 10 uM after 48 hrs by SRB assay; procedure, shortened: as §1
OVCAR-8 = test: Antitumor activity against human OVCAR8 cells after 48 hrs by SRB assay; settings: OVCAR-8, 48 h; procedure, shortened: as §2
MDA-MB-435 [7] = test: Antitumor activity against human MDA-MB-435 cells after 48 hrs by SRB assay; settings: MDA-MB-435, 48 h; procedure, shortened: as §2
OVCAR-4 = test: Antitumor activity against human OVCAR4 cells after 48 hrs by SRB assay; settings: OVCAR-4, 48 h; procedure, shortened: as §2
CAKI-1 = test: Cytotoxicity against human Caki1 cells assessed as cellular growth at 10 uM after 48 hrs by SRB assay; procedure, shortened: as §4
SNB-75 [8] = test: Cytotoxicity against human SNB75 cells assessed as cellular growth at 10 uM after 48 hrs by SRB assay; procedure, shortened: as §1
[9] = read-out: LC50 (the source's name)
[10] = read-out: pLC50 (the source's name) (converted)

With `COc1ccc(/C(=C2/O[C@@H]([C@H]3COC(C)(C)O3)[C@H]3OC(C)(C)O[C@@H]23)c2cc(OC)c(OC)c(OC)c2)cc1O` the Activity (NCI/ADR-RES [1]) was 10.1%, the GI50 (EKVX; read-out: GI50) was 5.57 µM and the CC50 (EKVX; [9]) was > 100 µM. For the same compound, the TGI (EKVX; read-out: TGI) was > 100 µM, the GI50 (EKVX; read-out: pGI50 (converted)) was 56.2 µM and the CC50 (EKVX; [10]) was > 100 µM. The TGI (EKVX; read-out: pTGI) was > 100 µM, the Activity (OVCAR-3 [2]) was 48% and the GI50 (KM12) was 3.99 µM. For the same compound, the LC50 (KM12) was > 100 µM, the TGI (KM12) was > 100 µM and the GI50 (OVCAR-3 [3]) was 2.38 µM. It also gave a TGI (OVCAR-3 [3]) of 5.34 µM, a CC50 (OVCAR-3 [3]; [9]) of 22.9 µM and a GI50 (SNB-75 [4]) of 1.8 µM. It also gave a TGI (SNB-75 [4]) of 6.31 µM, a CC50 (SNB-75 [4]; [9]) of 53.5 µM and a GI50 (HCT-116) of 4.14 µM. For the same compound, the LC50 (concentration giving 50% net cell kill) (HCT-116) was > 100 µM, the TGI (HCT-116) was > 100 µM and the Activity (M14) was 7.95%. The GI50 (HL-60(TB); read-out: GI50) was 3.39 µM, the CC50 (HL-60(TB); [9]) was > 100 µM and the TGI (HL-60(TB); read-out: TGI) was 23.3 µM. For the same compound, the GI50 (HL-60(TB); read-out: pGI50 (converted)) was 3.39 µM, the CC50 (HL-60(TB); [10]) was > 100 µM and the TGI (HL-60(TB); read-out: pTGI (converted)) was 23.4 µM. For the same compound, the Activity (SF-268) was 36.3%, the Activity (DU-145) was 34.8% and the LC50 (50% lethal concentration) (SK-MEL-28) was > 100 µM. The GI50 (SK-MEL-28; read-out: GI50) was 5.45 µM, the TGI (SK-MEL-28; read-out: TGI) was > 100 µM and the GI50 (SK-MEL-28; read-out: pGI50 (converted)) was 5.5 µM. For the same compound, the CC50 (SK-MEL-28; [10]) was > 100 µM, the TGI (SK-MEL-28; read-out: pTGI) was > 100 µM and the GI50 (NCI/ADR-RES [5]) was 2.52 µM. For the same compound, the LC50 (NCI/ADR-RES [5]) was > 100 µM, the TGI (NCI/ADR-RES [5]) was 6.91 µM and the Activity (MDA-MB-435 [6]) was 44.7%. For the same compound, the GI50 (LOX IMVI) was 5.18 µM, the TGI (LOX IMVI) was > 100 µM and the CC50 (LOX IMVI; [9]) was > 100 µM. The GI50 (Malme-3M) was 5.46 µM, the LC50 (concentration killing 50% of cells present at time zero) (Malme-3M) was > 100 µM and the TGI (Malme-3M) was > 100 µM. For the same compound, the GI50 (U-251) was 3.84 µM, the TGI (U-251) was 48.2 µM and the CC50 (U-251; [9]) was > 100 µM. The Activity (NCI-H460) was 79.36%, the GI50 (OVCAR-8; read-out: GI50) was 5.27 µM and the CC50 (OVCAR-8; [9]) was > 100 µM. For the same compound, the TGI (OVCAR-8; read-out: TGI) was > 100 µM, the GI50 (OVCAR-8; read-out: pGI50 (converted)) was 5.25 µM and the CC50 (OVCAR-8; [10]) was > 100 µM. The TGI (OVCAR-8; read-out: pTGI) was > 100 µM, the GI50 (MDA-MB-435 [7]) was 1.48 µM and the TGI (MDA-MB-435 [7]) was 3.7 µM. The CC50 (MDA-MB-435 [7]; [9]) was > 100 µM, the CC50 (OVCAR-4; [9]) was > 100 µM and the GI50 (OVCAR-4; read-out: pGI50 (converted)) was 9.12 µM. For the same compound, the CC50 (OVCAR-4; [10]) was > 100 µM, the TGI (OVCAR-4; read-out: pTGI (converted)) was > 100 µM and the Activity (CAKI-1) was 93.05%. The Activity (SNB-75 [8]) was 6.11%.

From ChEMBL document CHEMBL1828575, “Design, synthesis and antiproliferative activities of biarylolefins based on polyhydroxylated and carbohydrate scaffolds” (Eur J Med Chem, 2011)
